From ChEMBL document CHEMBL1139880, “Potent and selective agonists of human melanocortin receptor 5: cyclic analogues of alpha-melanocyte-stimulating hormone” (J Med Chem, 2007)
Starred links: 1 amine or outer side, 2 acyl side, 3 side chain; linkers in the order of their positions; H or OH if unused. Positions of bridges follow the written chain, without caps; N, C: chain ends. Non-standard residues stand in square brackets, D forms with d. Residues, ends and D or L forms follow the SMILES beside them. ξ: configuration not given here. X2 = O=C([C@@H](Cc1ccc(Cc2ccccc2)cc1)N[*:1])[*:2]; Oic(3aξ,7aξ) = O=C(O)[C@@H]1CC2CCCCC2N1; Pip = O=C(O)[C@@H]1CCCCN1; Nle = CCCC[C@H](N)C(=O)O

What was measured:
Melanocortin receptor 5 [1] = target: T1, Melanocortin receptor 5 (Homo sapiens, UniProt P33032); experiment: Agonist activity at human MC5R expressed in CHO cells assessed as cAMP accumulation; type: functional, cell-based
Melanocortin receptor 3 = Melanocortin receptor 3 (Homo sapiens, UniProt P41968); experiment: Displacement of [125I]NDPalphaMSH from human cloned MC3R expressed in CHO cells; type: cell-based
Melanocortin receptor 5 [2] = target: T1, Melanocortin receptor 5; experiment: Displacement of [125I]NDPalphaMSH from human cloned MC5R expressed in CHO cells; type: cell-based
[3] = target: T2, Melanocyte-stimulating hormone receptor (Homo sapiens, UniProt Q01726); experiment: Agonist activity at human melanocortin receptor 1b expressed in CHO cells assessed as cAMP accumulation; type: functional, cell-based
How it was run: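 Dissociated CHO cells were spun 5 min and resuspended in Earle's balanced salt solution with 10 mM HEPES pH 7.5, 5 mM MgCl2, 1 mM glutamine and 1 mg/mL BSA. They were incubated 40 min at room temperature with compound (0.003–5000 nM) plus 0.6 mM IBMX, then lysed with 0.1 M HCl. cAMP was measured by Flashplate cAMP assay.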

Melanocortin receptor 4 = Melanocortin receptor 4 (Homo sapiens, UniProt P32245); experiment: Displacement of [125I]NDPalphaMSH from human cloned MC4R expressed in CHO cells; type: cell-based
[4] = target: T2, Melanocyte-stimulating hormone receptor; experiment: Displacement of [125I]NDPalphaMSH from human cloned melanocortin receptor 1b expressed in CHO cells; type: cell-based

T1 sequence (P33032 whole entry): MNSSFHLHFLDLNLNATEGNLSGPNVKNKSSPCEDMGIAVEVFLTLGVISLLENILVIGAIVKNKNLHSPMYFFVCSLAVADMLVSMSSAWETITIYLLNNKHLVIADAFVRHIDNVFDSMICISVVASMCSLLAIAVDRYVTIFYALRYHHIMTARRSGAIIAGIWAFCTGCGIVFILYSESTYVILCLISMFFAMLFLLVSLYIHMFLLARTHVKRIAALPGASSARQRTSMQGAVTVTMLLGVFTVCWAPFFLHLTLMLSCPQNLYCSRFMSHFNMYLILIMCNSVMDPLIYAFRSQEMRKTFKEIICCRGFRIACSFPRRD
T2 sequence (Q01726 whole entry): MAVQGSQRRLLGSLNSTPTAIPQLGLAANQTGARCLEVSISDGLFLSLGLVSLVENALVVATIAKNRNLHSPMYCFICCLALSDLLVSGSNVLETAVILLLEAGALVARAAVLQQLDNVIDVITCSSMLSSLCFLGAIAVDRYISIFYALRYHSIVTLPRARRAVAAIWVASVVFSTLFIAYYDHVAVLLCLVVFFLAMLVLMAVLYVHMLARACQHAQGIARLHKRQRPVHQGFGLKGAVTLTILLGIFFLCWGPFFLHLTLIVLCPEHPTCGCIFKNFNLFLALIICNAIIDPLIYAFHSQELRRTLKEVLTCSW
Chain of Melanocortin receptor 4 (P32245 whole entry): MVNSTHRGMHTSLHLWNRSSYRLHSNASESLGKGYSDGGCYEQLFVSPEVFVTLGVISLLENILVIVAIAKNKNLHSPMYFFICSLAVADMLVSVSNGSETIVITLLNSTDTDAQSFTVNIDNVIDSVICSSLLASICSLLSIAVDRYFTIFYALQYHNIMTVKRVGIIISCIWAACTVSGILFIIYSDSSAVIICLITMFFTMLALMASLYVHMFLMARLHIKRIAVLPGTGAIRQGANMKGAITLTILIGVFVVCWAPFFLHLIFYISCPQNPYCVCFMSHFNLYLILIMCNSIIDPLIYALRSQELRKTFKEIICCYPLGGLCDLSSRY
Chain of Melanocortin receptor 3 (P41968 whole entry): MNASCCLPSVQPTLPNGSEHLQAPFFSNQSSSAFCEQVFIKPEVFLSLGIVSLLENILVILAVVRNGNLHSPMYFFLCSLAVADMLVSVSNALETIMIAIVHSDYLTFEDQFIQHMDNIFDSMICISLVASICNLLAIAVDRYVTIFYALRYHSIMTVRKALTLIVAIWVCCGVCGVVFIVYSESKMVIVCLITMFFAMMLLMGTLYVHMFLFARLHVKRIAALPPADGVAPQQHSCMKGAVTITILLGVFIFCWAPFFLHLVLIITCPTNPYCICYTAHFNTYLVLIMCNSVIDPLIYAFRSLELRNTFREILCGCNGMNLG

Compound | EC50 (Melanocortin receptor 5 [1]) | IC50 (Melanocortin receptor 3) | IC50 (Melanocortin receptor 5 [2]) | EC50 [3] | IC50 (Melanocortin receptor 4) | IC50 [4] | IC50 (Melanocortin receptor 3; cho) [nM] | IC50 (Melanocortin receptor 5 [2]; cho) | IC50 ([4]; cho) | IC50 (Melanocortin receptor 4; cho)
CCCC[C@H](NC(C)=O)C(=O)N[C@H]1CC(=O)NCCCC[C@@H](C(N)=O)NC(=O)[C@H](Cc2c[nH]c3ccccc23)NC(=O)[C@@H]2CCCN2C(=O)[C@@H](Cc2ccc(-c3ccccc3)cc2)NC(=O)[C@@H]2CCCN2C1=O | 1.6 nM (agonist) | 630 nM (antagonist) | 2.9 nM (antagonist) | 350 nM (agonist) | 1000 nM (antagonist) | 2100 nM (antagonist) | – | – | – | –
CCCC[C@H](NC(C)=O)C(=O)N[C@H]1CC(=O)NCCCC[C@@H](C(N)=O)NC(=O)[C@H](Cc2c[nH]c3ccccc23)NC(=O)[C@@H]2CCCN2C(=O)[C@@H](CCCC)NC(=O)[C@H](Cc2cnc[nH]2)NC1=O | – | – | – | – | – | > 10000 nM | – | – | – | –
CCCC[C@H](NC(C)=O)C(=O)N[C@H]1CC(=O)NCCCC[C@@H](C(N)=O)NC(=O)[C@H](Cc2c[nH]c3ccccc23)NC(=O)[C@@H]2CCCN2C(=O)[C@@H](CC2CCCCC2)NC(=O)[C@H](Cc2c[nH]cn2)NC1=O | – | > 10000 nM | > 10000 nM | > 2500 nM | > 10000 nM | > 10000 nM | – | – | – | –
CCCC[C@H](NC(C)=O)C(=O)N[C@H]1CC(=O)NCCCC[C@@H](C(N)=O)NC(=O)[C@H](Cc2c[nH]c3ccccc23)NC(=O)[C@@H]2CCCN2C(=O)[C@@H](Cc2ccc3ccccc3c2)NC(=O)[C@H](Cc2cnc[nH]2)NC1=O | – | – | – | 89 nM (agonist) | – | 880 nM (antagonist) | – | – | – | –
CCCC[C@H](NC(C)=O)C(=O)N[C@H]1CC(=O)NCCCC[C@@H](C(N)=O)NC(=O)[C@H](Cc2c[nH]c3ccccc23)NC(=O)[C@@H]2CCCN2C(=O)[C@H](Cc2ccc(OC)cc2)NC(=O)[C@H](Cc2cnc[nH]2)NC1=O | – | – | – | – | – | > 2000 nM | – | – | – | –
CCCC[C@H](NC(C)=O)C(=O)N[C@H]1CC(=O)NCCCC[C@@H](C(N)=O)NC(=O)[C@H](Cc2c[nH]c3ccccc23)NC(=O)[C@@H]2CCCCN2C(=O)[C@@H](Cc2ccc(-c3ccccc3)cc2)NC(=O)[C@H](c2ccccc2)NC1=O | 0.29 nM (agonist) | > 1000 nM | 2.1 nM (antagonist) | – | 990 nM (antagonist) | > 1000 nM | – | – | – | –
CCCC[C@H](NC(C)=O)C(=O)N[C@H]1CC(=O)NCCCC[C@@H](C(N)=O)NC(=O)[C@H](Cc2c[nH]c3ccccc23)NC(=O)[C@@H]2CCCN2C(=O)[C@@H](Cc2ccc(-c3ccccc3)cc2)NC(=O)[C@@H]2CC3CCCCC3N2C1=O (stereo not given in full) | 17 nM (agonist) | 4400 nM (antagonist) | 10 nM (antagonist) | > 2500 nM | 4700 nM (antagonist) | 7800 nM (antagonist) | – | – | – | –
CCCC[C@H](NC(C)=O)C(=O)N[C@H]1CC(=O)NCCCC[C@@H](C(N)=O)NC(=O)[C@H](Cc2c[nH]c3ccccc23)NC(=O)[C@@H]2CCCCN2C(=O)[C@@H](Cc2ccc(Cc3ccccc3)cc2)NC(=O)[C@@H]2CC3CCCCC3N2C1=O (stereo not given in full) (Ac-[Nle]D[Oic(3aξ,7aξ)][X2][Pip]WK-NH2; lactam 2-7) | 31 nM (agonist) | > 1000 nM | 24 nM (antagonist) | – | 1600 nM (antagonist) | > 1000 nM | – | – | – | –
CCCC[C@H](NC(C)=O)C(=O)N[C@H]1CC(=O)NCCCC[C@@H](C(N)=O)NC(=O)[C@H](Cc2c[nH]c3ccccc23)NC(=O)[C@@H]2CCCN2C(=O)[C@@H](CCCCN)NC(=O)[C@H](Cc2cnc[nH]2)NC1=O | – | > 10000 nM | > 10000 nM | – | – | > 10000 nM | – | – | – | –
CCCC[C@H](NC(C)=O)C(=O)N[C@H]1CC(=O)NCCCC[C@@H](C(N)=O)NC(=O)[C@H](Cc2c[nH]c3ccccc23)NC(=O)[C@@H]2CCCN2C(=O)[C@@H](CCC(=O)O)NC(=O)[C@H](Cc2c[nH]cn2)NC1=O | – | > 10000 nM | > 10000 nM | – | > 10000 nM | > 10000 nM | – | – | – | –
CCCC[C@H](NC(C)=O)C(=O)N[C@H]1CC(=O)NCCCC[C@@H](C(N)=O)NC(=O)[C@H](Cc2c[nH]c3ccccc23)NC(=O)[C@@H]2CCCN2C(=O)[C@H]2Cc3ccccc3CN2C(=O)[C@H](Cc2cnc[nH]2)NC1=O | – | – | – | – | – | – | > 10000 | > 10000 nM | > 10000 nM | –
CCCC[C@H](NC(C)=O)C(=O)N[C@H]1CC(=O)NCCCC[C@@H](C(N)=O)NC(=O)[C@H](Cc2c[nH]c3ccccc23)NC(=O)[C@@H]2CCCN2C(=O)[C@@H](Cc2cccs2)NC(=O)[C@H](Cc2cnc[nH]2)NC1=O | > 1500 nM | > 5000 nM | > 5000 nM | 540 nM (agonist) | – | > 5000 nM | – | – | – | –
CCCC[C@H](NC(C)=O)C(=O)N[C@H]1CC(=O)NCCCC[C@@H](C(N)=O)NC(=O)[C@H](Cc2c[nH]c3ccccc23)NC(=O)[C@@H]2CCCN2C(=O)[C@@H](CCC(N)=O)NC(=O)[C@H](Cc2c[nH]cn2)NC1=O | – | > 10000 nM | > 10000 nM | – | > 10000 nM | > 10000 nM | – | – | – | –
CCCC[C@H](NC(C)=O)C(=O)N[C@H]1CC(=O)NCCCC[C@@H](C(N)=O)NC(=O)[C@H](Cc2c[nH]c3ccccc23)NC(=O)[C@@H]2CCCN2C(=O)[C@@H](C(c2ccccc2)c2ccccc2)NC(=O)[C@H](Cc2c[nH]cn2)NC1=O | – | – | – | – | – | – | > 10000 | 1500 nM (antagonist) | 2900 nM (antagonist) | 74 nM (antagonist)
CCCC[C@H](NC(C)=O)C(=O)N[C@H]1CC(=O)NCCCC[C@@H](C(N)=O)NC(=O)[C@H](Cc2c[nH]c3ccccc23)NC(=O)[C@@H]2CCCN2C(=O)[C@@H](Cc2cnc[nH]2)NC(=O)[C@H](Cc2cnc[nH]2)NC1=O | – | – | – | – | – | > 10000 nM | – | – | – | –
CCCC[C@H](NC(C)=O)C(=O)N[C@H]1CC(=O)NCCCC[C@@H](C(N)=O)NC(=O)[C@H](Cc2c[nH]c3ccccc23)NC(=O)[C@@H]2CCCN2C(=O)[C@@H](Cc2ccc([N+](=O)[O-])cc2)NC(=O)[C@H](Cc2cnc[nH]2)NC1=O | 770 nM (agonist) | > 2000 nM | 780 nM (antagonist) | > 500 nM | – | > 2000 nM | – | – | – | –
CCCC[C@H](NC(C)=O)C(=O)N[C@H]1CC(=O)NCCCC[C@@H](C(N)=O)NC(=O)[C@H](Cc2c[nH]c3ccccc23)NC(=O)[C@@H]2CCCCN2C(=O)[C@@H](Cc2ccc(-c3ccccc3)cc2)NC(=O)[C@@H]2CC3CCCCC3N2C1=O (stereo not given in full) | 0.99 nM (agonist) | > 5000 nM | 0.95 nM (antagonist) | – | > 5000 nM | > 5000 nM | – | – | – | –
CCCC[C@H](NC(C)=O)C(=O)N[C@H]1CC(=O)NCCCC[C@@H](C(N)=O)NC(=O)[C@H](Cc2c[nH]c3ccccc23)NC(=O)[C@@H]2CCCCN2C(=O)[C@@H](Cc2ccc(-c3ccccc3)cc2)NC(=O)[C@@H]2Cc3ccccc3CN2C1=O | 0.45 nM (agonist) | 3900 nM (antagonist) | 2.7 nM (antagonist) | 130 nM (agonist) | 720 nM (antagonist) | 710 nM (antagonist) | – | – | – | –
CCCC[C@H](NC(C)=O)C(=O)N[C@H]1CC(=O)NCCCC[C@@H](C(N)=O)NC(=O)[C@H](Cc2c[nH]c3ccccc23)NC(=O)[C@@H]2CCCN2C(=O)[C@H](Cc2ccccc2)NC(=O)[C@H](Cc2cnc[nH]2)NC1=O | – | – | – | > 1000 nM | – | 980 nM (antagonist) | – | – | – | –
CCCC[C@H](NC(C)=O)C(=O)N[C@H]1CC(=O)NCCCC[C@@H](C(N)=O)NC(=O)[C@H](Cc2c[nH]c3ccccc23)NC(=O)[C@@H]2CCCCN2C(=O)[C@@H](Cc2ccc(-c3ccccc3)cc2)NC(=O)[C@H](C2CCCCC2)NC1=O | 1 nM (agonist) | > 10000 nM | 50 nM (antagonist) | > 500 nM | > 10000 nM | > 10000 nM | – | – | – | –
CCCC[C@H](NC(C)=O)C(=O)N[C@H]1CC(=O)NCCCC[C@@H](C(N)=O)NC(=O)[C@H](Cc2c[nH]c3ccccc23)NC(=O)[C@@H]2CCCN2C(=O)[C@@H](Cc2ccc(OC)cc2)NC(=O)[C@H](Cc2cnc[nH]2)NC1=O | – | – | – | 50 nM (agonist) | – | 500 nM (antagonist) | – | – | – | –
CCCC[C@H](NC(C)=O)C(=O)N[C@H]1CC(=O)NCCCC[C@@H](C(N)=O)NC(=O)[C@H](Cc2c[nH]c3ccccc23)NC(=O)[C@@H]2CCCN2C(=O)[C@@H](Cc2ccccc2)NC(=O)[C@H](Cc2cnc[nH]2)NC1=O | – | – | – | 1300 nM (agonist) | – | 2500 nM (antagonist) | – | – | – | –
CCCC[C@H](NC(C)=O)C(=O)N[C@H]1CC(=O)NCCCC[C@@H](C(N)=O)NC(=O)[C@H](Cc2c[nH]c3ccccc23)NC(=O)[C@@H]2CCCN2C(=O)[C@@H](Cc2ccc(O)cc2)NC(=O)[C@H](Cc2cnc[nH]2)NC1=O | – | – | – | > 2500 nM | – | > 10000 nM | – | – | – | –
